This is an account of results in ChEMBL document CHEMBL4152184, “NB 06: From a simple lysosomotropic aSMase inhibitor to tools for elucidating the role of lysosomes in signaling apoptosis and LPS-induced inflammation” (Eur J Med Chem, 2018).

Activity calls are given as the source filed them. The rule behind the calls is not given here.

In assay [1] the test system is MONO-MAC-6. The assay is described as follows: Downregulation of CXCL3 mRNA expression level in human MONO-MAC-6 cells at 5 uM incubated for 30 mins measured after 4 hrs by oligonucleotide array hybridization assay relative to control. Type of assay: functional. Summed up:
(§1)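 Total RNA was isolated, transcribed and labeled with DY-647 dye, then co-hybridized with DY-548-labeled cDNA from untreated cells on an inflammation oligonucleotide chip (780 gene probes). Differential expression >1.5 was taken as significant.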

The test system of assay [2] is MONO-MAC-6. Kind of assay: Upregulation of IL-6 mRNA expression level in LPS-stimulated human MONO-MAC-6 cells at 5 uM preincubated for 30 mins followed by LPS stimulation measured after 4 hrs by qRT-PCR method (reference value: 76.46). Type of assay: functional. On the technique in general: Quantitative PCR measures a nucleic acid by following its amplification.
The subject of assay [3] is MONO-MAC-6. Kind of assay: Upregulation of PTGS2 mRNA expression level in LPS-stimulated human MONO-MAC-6 cells at 5 uM preincubated for 30 mins followed by LPS stimulation measured after 2 hrs by oligonucleotide array hybridization assay (reference value: 1.97). Type of assay: functional.
The target in assay [4] is T1, Sphingomyelin phosphodiesterase (Homo sapiens) (UniProt P17405).
T1 sequence (whole entry): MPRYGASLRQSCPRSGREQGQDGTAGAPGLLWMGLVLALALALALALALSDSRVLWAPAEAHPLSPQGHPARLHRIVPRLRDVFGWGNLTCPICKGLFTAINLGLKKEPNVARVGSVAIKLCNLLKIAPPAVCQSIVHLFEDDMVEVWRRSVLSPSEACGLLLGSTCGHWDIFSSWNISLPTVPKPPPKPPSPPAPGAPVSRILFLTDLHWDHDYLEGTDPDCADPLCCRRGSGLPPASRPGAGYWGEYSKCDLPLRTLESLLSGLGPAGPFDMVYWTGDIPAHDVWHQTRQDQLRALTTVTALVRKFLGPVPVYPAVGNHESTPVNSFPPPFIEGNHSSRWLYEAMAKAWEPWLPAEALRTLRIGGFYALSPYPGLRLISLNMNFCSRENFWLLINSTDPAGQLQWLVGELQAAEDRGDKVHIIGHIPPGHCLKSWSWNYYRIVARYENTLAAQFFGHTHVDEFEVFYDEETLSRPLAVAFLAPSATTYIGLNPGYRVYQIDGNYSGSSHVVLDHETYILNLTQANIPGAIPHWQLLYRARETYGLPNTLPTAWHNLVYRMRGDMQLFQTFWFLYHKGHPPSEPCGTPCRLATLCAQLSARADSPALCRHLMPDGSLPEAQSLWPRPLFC
Kind of assay: Inhibition of mmLDL-stimulated acid sphingomyelinase in human PBMC lysates up to 2 uM preincubated for 30 mins followed by mmLDL stimulation measured after 4 hrs by YO-PRO-1/Hoechst 33342 staining based assay.

The test system of the next assay is PBMC. The assay is described as follows: Inhibition of TNFalpha-stimulated apoptosis in human PBMC assessed as apoptotic cells at 2 uM preincubated for 30 mins followed by TNFalpha stimulation measured after 4 hrs by YO-PRO-1/Hoechst 33342 staining based assay relative to control. Also noted: scale not given: the % may be the effect or the level left. It counts as functional. In short, it runs like this:
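PBMC pre-incubated 30 min with 2 μM compound, then stimulated with mmLDL (27 μg/mL; line 5) or TNFalpha (3 ng/mL; line 1) for 4 h. Apoptotic cells stained with YO-PRO-1 and all cells with Hoechst 33342. Each plate had control, stimulus, compound alone and compound plus stimulus; n = 3. Values are on a 0% (untreated control, corrected for spontaneous apoptosis) to 100% (stimulus alone) scale; means ± SE.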

In assay [5] the test system is MONO-MAC-6. The assay is described as follows: Downregulation of CXCL10 mRNA expression level in human MONO-MAC-6 cells at 5 uM incubated for 30 mins measured after 4 hrs by oligonucleotide array hybridization assay relative to control. It counts as functional. Summed up:
as §1

Assay [6] relates to MONO-MAC-6. The assay is described as follows: Downregulation of PTX3 mRNA expression level in human MONO-MAC-6 cells at 5 uM incubated for 30 mins measured after 4 hrs by oligonucleotide array hybridization assay relative to control. Type of assay: functional. In short, it runs like this:
as §1

Assay [7] deals with MONO-MAC-6. Kind of assay: Upregulation of CXCL10 mRNA expression level in LPS-stimulated human MONO-MAC-6 cells at 5 uM preincubated for 30 mins followed by LPS stimulation measured after 2 hrs by oligonucleotide array hybridization assay (reference value: 1.73). Type of assay: functional.
Assay [8] deals with T2, Acid ceramidase (Homo sapiens) (UniProt Q13510).
T2 sequence (whole entry): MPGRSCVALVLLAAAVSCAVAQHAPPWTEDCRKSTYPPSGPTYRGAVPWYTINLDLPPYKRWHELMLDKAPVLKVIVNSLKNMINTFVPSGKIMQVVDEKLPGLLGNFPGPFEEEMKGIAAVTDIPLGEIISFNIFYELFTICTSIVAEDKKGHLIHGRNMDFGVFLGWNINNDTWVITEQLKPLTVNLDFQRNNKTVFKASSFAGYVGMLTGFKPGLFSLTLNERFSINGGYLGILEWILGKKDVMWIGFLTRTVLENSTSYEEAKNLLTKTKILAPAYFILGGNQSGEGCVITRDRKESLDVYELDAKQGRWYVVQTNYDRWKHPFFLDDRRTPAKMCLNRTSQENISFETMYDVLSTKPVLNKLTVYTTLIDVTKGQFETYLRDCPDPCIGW
The assay is described as follows: Inhibition of TNFalpha-stimulated acid ceramidase in human PBMC assessed as ratio of C16-ceramide/lipid phosphate level at 10 uM preincubated for 30 mins followed by TNFalpha stimulation measured after 4 hrs by HPLC method (reference value: 0.49). Type of assay: cell-based. In short, it runs like this:
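Human macrophages from primary culture were preincubated 30 min with 10 µM compound. They were then stimulated 4 h with mmLDL (54 µg/mL), TNFalpha (3 ng/mL) or exogenous C6-ceramide (10 µM), or left unstimulated. Individual ceramide species (C16 and C24:1) were quantified in the cell lipid extracts.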

Assay [9] concerns MONO-MAC-6. Kind of assay: Upregulation of CXCL10 mRNA expression level in human MONO-MAC-6 cells at 5 uM incubated for 30 mins measured after 2 hrs by oligonucleotide array hybridization assay relative to control. Type of assay: functional.
Assay [10] deals with MONO-MAC-6. The assay is described as follows: Upregulation of CXCL2 mRNA expression level in LPS-stimulated human MONO-MAC-6 cells at 5 uM preincubated for 30 mins followed by LPS stimulation measured after 1 hr by oligonucleotide array hybridization assay (reference value: 1.42). Type of assay: functional.
Assay [11] relates to MONO-MAC-6. Kind of assay: Upregulation of CXCL3 mRNA expression level in LPS-stimulated human MONO-MAC-6 cells at 5 uM preincubated for 30 mins followed by LPS stimulation measured after 2 hrs by oligonucleotide array hybridization assay (reference value: 3.24). Type of assay: functional.
Assay [12] relates to MONO-MAC-6. The assay is described as follows: Downregulation of ICAM1 mRNA expression level in human MONO-MAC-6 cells at 5 uM incubated for 30 mins measured after 2 hrs by oligonucleotide array hybridization assay relative to control. It counts as functional. In short, it runs like this: as §1
In assay [13] the test system is MONO-MAC-6. Kind of assay: Downregulation of TNFalpha mRNA expression level in LPS-stimulated human MONO-MAC-6 cells at 5 uM preincubated for 30 mins followed by LPS stimulation measured after 6 hrs by qRT-PCR method (reference value: 2.17). Type of assay: functional.
Assay [14] relates to MONO-MAC-6. The assay is described as follows: Upregulation of IFNA13 mRNA expression level in LPS-stimulated human MONO-MAC-6 cells preincubated for 30 mins followed by LPS stimulation measured after 1 hr by qRT-PCR analysis relative to control. It counts as functional.
The test system of assay [15] is MONO-MAC-6. The assay is described as follows: Upregulation of IL23A mRNA expression level in human MONO-MAC-6 cells at 5 uM incubated for 30 mins measured after 1 hr by qRT-PCR method relative to control. It counts as functional.

On to `COc1ccc(CCN(C)CCCn2c3ccccc3c3ccccc32)cc1`, for which the “fold change (FC)” value in the assay on MONO-MAC-6 [1] amounted to 1.21; in the assay with MONO-MAC-6 [2], 29.11; with MONO-MAC-6 [3], 3.66; in the assay on MONO-MAC-6 [5] it was 2.08; in the assay with MONO-MAC-6 [6], 1.93; with MONO-MAC-6 [7] it was 1.63. Besides, the “fold change (FC)” value in the assay on MONO-MAC-6 [9] worked out at 1; in the assay with MONO-MAC-6 [10] it was 1.14; in the assay with MONO-MAC-6 [11] it was 2.34; with MONO-MAC-6 [12], 1.28; in the assay on MONO-MAC-6 [13], 1.16; in the assay with MONO-MAC-6 [14], 41.95. Moreover, in the assay with MONO-MAC-6 [15], the “fold change (FC)” value is 1.01. Moreover, the inhibition result in assay [4] is “inactive”. The Activity with PBMC stood at 19%. The Ratio in assay [8] worked out at 0.16.
